According to ChEMBL document CHEMBL1122660 (J Med Chem, 1984):

Legend:
[1] = Partition coefficient between 1-octanol and water containing phosphate buffer at pH 7.4; assay type: physicochemical; settings: 1-octanol/water containing phosphate buffer
[2] = system: P388; assay: Ratio of optimal dose (OD) and minimum effective dose (MED) required for antitumor activity in mice bearing P-388 lymphocytic leukemia; assay type: functional, Mus musculus
[3] = system: P388; assay: Minimum effective dose against P388 leukemic cells; assay type: functional; settings: Mus musculus, read-out: MED
[4] = system: P388; assay: Maximum percent T/C (antitumor activity) against P388 leukemia cells; assay type: functional, Mus musculus
[5] = species: Mus musculus; assay: Maximum percent T/C (antitumor activity) against P388 leukemia cells for Mitomycin C. The number of 30-day survivors is given in the parenthesis.; assay type: functional
[6] = system: P388; assay: Optimum dose (mg/kg) against P388 leukemic cells; assay type: functional, Mus musculus
[7] = species: Mus musculus; assay: Maximum percent T/C (antitumor activity) against P388 leukemia cells for the compound. The number of 30-day survivors is given in the parenthesis.; assay type: functional
[8] = system: Mus musculus; assay: Evaluated for antitumor activity against B-16 melanoma in mice at a dose 3 mg/kg day, ip, on days 1, 4, and 7 against B-16 Melanoma cell *-Tumors survivors on day 62; assay type: functional
[9] = system: Mus musculus; assay: Evaluated for antitumor activity against B-16 melanoma in mice at a dose 1 mg/kg day, ip, on days 1, 4, and 7 against B-16 Melanoma cell; assay type: functional
Outline: (§1)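 B-16 melanoma in mice, run at Bristol Laboratories by standard NCI protocols. Compound given ip on days 1, 4 and 7 in Me2SO + buffered saline vehicle; ten mice per dose. Read-outs per dose: %T/C, number of survivors, and weight change.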

[10] = system: Mus musculus; assay: Evaluated for antitumor activity against B-16 melanoma in mice at a dose 4 mg/kg day, ip, on days 1, 4, and 7 against B-16 Melanoma cell *-Tumors survivors on day 62; assay type: functional
[11] = system: Mus musculus; assay: Evaluated for antitumor activity against B-16 melanoma in mice at a dose 4 mg/kg day, ip, on days 1, 4, and 7 against B-16 Melanoma cell; assay type: functional; outline: as §1
[12] = species: Mus musculus; assay: Maximum percent T/C (antitumor activity) against P388 leukemia cells for the compound; 144-325; assay type: functional
[13] = system: Mus musculus; assay: Evaluated for antitumor activity against B-16 melanoma in mice at a dose 2 mg/kg day, ip, on days 1, 4, and 7 against B-16 Melanoma cell *-Tumors survivors on day 62; assay type: functional
[14] = system: Mus musculus; assay: Evaluated for antitumor activity against B-16 melanoma in mice at a dose 2 mg/kg day, ip, on days 1, 4, and 7 against B-16 Melanoma cell; assay type: functional; outline: as §1
[15] = species: Mus musculus; assay: Percentage change in WBC at optimum dose on day 3; assay type: functional
[16] = system: Mus musculus; assay: Evaluated for antitumor activity against B-16 melanoma in mice at a dose 3 mg/kg day, ip, on days 1, 4, and 7 against B-16 Melanoma cell; assay type: functional; outline: as §1
[17] = system: Mus musculus; assay: Evaluated for antitumor activity against B-16 melanoma in mice at a dose 1 mg/kg day, ip, on days 1, 4, and 7 against B-16 Melanoma cell *-Tumors survivors on day 62; assay type: functional
[18] = system: Mus musculus; assay: Evaluated for antitumor activity against B-16 melanoma in mice aat a dose 1 mg/kg day, ip,on days 1, 4, and 7 against B-16 Melanoma cell; assay type: functional; outline: as §1
[19] = system: Mus musculus; assay: Evaluated for antitumor activity against B-16 melanoma in mice at a dose 5 mg/kg day, ip, on days 1, 4, and 7 against B-16 Melanoma cell; assay type: functional
[20] = system: P388; assay: Maximum percent T/C (antitumor activity) against P388 leukemia cells for Mitomycin C; assay type: functional, Mus musculus
[21] = system: Mus musculus; assay: Evaluated for antitumor activity against B-16 melanoma in mice at a dose 8 mg/kg day, ip, on days 1, 4, and 7 against B-16 Melanoma cell; assay type: functional
[22] = system: Mus musculus; assay: Evaluated for antitumor activity against B-16 melanoma in mice at a dose 12 mg/kg day, ip, on days 1, 4, and 7 against B-16 Melanoma cell; assay type: functional
[23] = system: Mus musculus; assay: Evaluated for antitumor activity against B-16 melanoma in mice at a dose 5 mg/kg day, ip, on days 1, 4, and 7 against B-16 Melanoma cell *-Tumors survivors on day 62; assay type: functional
[24] = system: Mus musculus; assay: Evaluated for antitumor activity against B-16 melanoma in mice aat a dose 3 mg/kg day, ip,on days 1, 4, and 7 against B-16 Melanoma cell; assay type: functional
[25] = Distribution between 1-octanol and water containing phosphate buffer at pH 7.4; assay type: physicochemical; settings: 1-octanol/water containing phosphate buffer
[26] = system: Mus musculus; assay: Evaluated for antitumor activity against B-16 melanoma in mice at a dose 6 mg/kg day, ip, on days 1, 4, and 7 against B-16 Melanoma cell; assay type: functional
[27] = system: Mus musculus; assay: Evaluated for antitumor activity against B-16 melanoma in mice aat a dose 2 mg/kg day, ip,on days 1, 4, and 7 against B-16 Melanoma cell; assay type: functional

Row | Compound | logD [1] | Therapeutic ratio [2] | minimal effective dose [3] | T/C [4] | T/C [5] | OD [6] | T/C [7] | Change [15] | T/C [20] | logD [25] | further results
1 | COC12[C@@H]3N[C@@H]3CN1C1=C(C(=O)C(Nc3ccc(Cl)cc3)=C(C)C1=O)[C@@H]2COC(N)=O (some centres undefined) | 2.01 | 4 | 6.4 mg/kg | 144% | 250% | 25.6 mg/kg | – | – | – | – | –
2 | [H][C@@]12CN3c4c(O)c(C)c(/N=C5C=C/C(=N\CC(=O)O)C=C/5)c(O)c4[C@H](COC(N)=O)C3(OC)[C@]1([H])N2 (some centres undefined) | -0.78 | 32 | 0.8 mg/kg | – | 294% | 25.6 mg/kg | 322% | – | – | – | –
3 | CO[C@@]12[C@H](COC(N)=O)C3=C(C(=O)C(C)=C(N)C3=O)N1C[C@@H]1N[C@@H]12 [MITOMYCIN] | – | – | 0.2 mg/kg | – | – | 3.2 mg/kg | – | -42% | – | – | Cures [8]: 0; T/C [9]: 155%; Cures [10]: 0; Average weight gain [11]: -0.1; T/C [11]: 200%; T/C [12]: 144%; Cures [13]: 0; Average weight gain [14]: 0.5 g; T/C [14]: 152%; Average weight gain [16]: -0.1 g; T/C [16]: 165%; Cures [17]: 0; Average weight gain [18]: 0.2 g
4 | [H][C@@]12CN3c4c(O)c(C)c(/N=C5C=C/C(=N\C(C)=O)C=C/5)c(O)c4[C@H](COC(N)=O)C3(OC)[C@]1([H])N2 (some centres undefined) | 0.33 | 128 | 0.2 mg/kg | – | – | 25.6 mg/kg | >333% | -40% | 200% | – | Cures [8]: 0; Average weight gain [19]: 0.8 g; T/C [19]: 185%; Average weight gain [21]: 0.3 g; T/C [21]: 207%; Average weight gain [22]: -1.3 g; T/C [22]: 175%; T/C [16]: 155%; Cures [23]: 0; Average weight gain [24]: 1.4 g
5 | COC12[C@@H]3N[C@@H]3CN1C1=C(C(=O)C(Nc3nccs3)=C(C)C1=O)[C@@H]2COC(N)=O (some centres undefined) | – | 32 | 0.4 mg/kg | 194% | – | 6.4 mg/kg | – | -22% | 281% | 0.62 | –
6 | COC12[C@@H]3N[C@@H]3CN1c1c(O)c(C)c(N=C3C=CC(=N)C=C3)c(O)c1[C@@H]2COC(N)=O (some centres undefined) | 0.07 | >64 | < 0.2 mg/kg | – | 250% | 12.8 mg/kg | >337% | -64% | – | – | –
7 | COc1ccc(NC2=C(C)C(=O)C3=C(C2=O)[C@H](COC(N)=O)C2(OC)[C@@H]4N[C@@H]4CN32)cc1 (some centres undefined) | 1.28 | 16 | – | – | 268% | 12.8 mg/kg | 316% | -76% | – | – | –
8 | COC12[C@@H]3N[C@@H]3CN1C1=C(C(=O)C(Nc3nc(C)c(C)s3)=C(C)C1=O)[C@@H]2COC(N)=O (some centres undefined) | – | 128 | 0.2 mg/kg | 188% | – | 25.6 mg/kg | – | – | 219% | 1.29 | –
9 | COc1ccc(NC2=C(C)C(=O)C3=C(C2=O)[C@H](COC(N)=O)C2(OC)[C@@H]4N[C@@H]4CN32)cc1OC (some centres undefined) | – | 64 | 0.2 mg/kg | – | – | 12.8 mg/kg | >333% | – | 278% | – | Average weight gain [11]: -0.6 g; T/C [11]: 252%; T/C [14]: 180%; Average weight gain [21]: 0.9 g; T/C [21]: 227%; Average weight gain [26]: 0.6 g; T/C [26]: 263%; Average weight gain [27]: -1.3 g
10 | COC12[C@@H]3N[C@@H]3CN1c1c(O)c(C)c(/N=C3/C=CN=N3)c(O)c1[C@@H]2COC(N)=O (some centres undefined) | – | – | 0.8 mg/kg | – | – | 25.6 mg/kg | 333% | -15% | 161% | – | –
11 | COC12[C@@H]3N[C@@H]3CN1C1=C(C(=O)C(N=C3C=CC(=Nc4c(C)c(O)c5c(c4O)[C@H](COC(N)=O)C4(OC)[C@@H]6N[C@@H]6CN54)C=C3)=C(C)C1=O)[C@@H]2COC(N)=O (some centres undefined) | – | 8 | 1.6 mg/kg | 161% | 250% | 25.6 mg/kg | – | – | – | – | –
12 | COC12[C@@H]3N[C@@H]3CN1c1c(O)c(C)c(/N=C3/C=CC(=N)N=C3)c(O)c1[C@@H]2COC(N)=O (some centres undefined) | – | 32 | 0.4 mg/kg | 277% | – | 12.8 mg/kg | – | – | 206% | -0.32 | –
13 | COc1ccc(NC2=C(C)C(=O)C3=C(C2=O)[C@H](COC(N)=O)C2(OC)[C@@H]4N[C@@H]4CN32)cn1 (some centres undefined) | – | 32 | 0.2 mg/kg | 211% | – | 6.4 mg/kg | – | -45% | 233% | 0.59 | –
14 | COC12[C@@H]3N[C@@H]3CN1C1=C(C(=O)C(Nc3cccnc3)=C(C)C1=O)[C@@H]2COC(N)=O (some centres undefined) | – | 16 | 0.2 mg/kg | 211% | – | 3.2 mg/kg | – | -33% | 198% | 0.52 | –
